Shown are actives, neighbours in structure and some others; about 1.3% of the full set was active somewhere.
NR2E3 ag-1 = agonists of human nuclear receptor NR2E3; Q9Y5X4; GST-NR2E3/biotin-RetCOR TR-FRET, 1536-well; inhibition of corepressor binding, % at 4.78 µM; 320,000 tested, 0.12% active;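 active = percent inhibition above the cutoff of mean plus 3 SD of all tested compounds, set per screening campaign, cut at about 20% in these data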;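 also: 0% = DMSO wells and 100% = biotin wells as full block of FRET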
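Format: 1536-well format; test system: GST-NR2E3 and biotin-RetCOR proteins; read-out basis: percent inhibition of TR-FRET ratio; timing: 5 h incubation at 4 °C; detection: time-resolved FRET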
GASC-1 inh = human JMJD2C demethylase inhibition. Q9H3R0. GST-JMJD2C(1-420) H3K9me3 demethylation, DELFIA europium. inhibition, % at 2.35 µM. 330,000 tested, 0.069% active;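 active = more than half of a compound's replicate wells show inhibition beyond 50%, single wells judged on their own value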;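 also: signal counts dimethyl H3K9 product captured on neutravidin plate; 0% = median of DMSO wells and 100% = 0.3 times that DMSO median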
NR2E3 ag-2 = activates human NR2E3 receptor; Q9Y5X4; CHO-S Gal4-NCOR/VP16-NR2E3 two-hybrid, luciferase; inhibition of corepressor binding, % at 3.98 µM; 360,000 tested, 0.35% active;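 active = inhibition above the mean of all tested compounds plus 3 SD, cut at about 70% in these data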;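 also: 0% = DMSO with NR2E3 transfected cells and 100% = cells lacking NR2E3 construct; higher means lower luciferase signal from less NR2E3 corepressor binding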
EP2 antag = inhibitors of human EP2 prostaglandin E2 receptor | P43116 | C6 glioma cells expressing human EP2, cAMP TR-FRET; cells stimulated with saturating PGE2 | inhibition, % at 25 µM | 260,000 tested, 0.52% active | AID 1422;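 active = percent inhibition above 40 after rounding to a whole number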;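 also: rat C6 glioma host cells with rolipram phosphodiesterase inhibitor present; the protocol text gives 20 µM as final concentration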
EP2 modulator = EP2 receptor (human) modulation; 260,000 tested, 0.83% active; AID 940; induction, % at 25 µM; EP2-expressing cells, cAMP HTRF FRET, PGE2 co-stimulation;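 active = compounds whose cAMP rise, as percent of the full-agonist control response, exceeds 60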;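 also: rat C6 glioma line stably carrying human EP2 under a CMV promoter; the protocol text gives 20 µM as final concentration; 100% = response of wells given 1 µM PGE2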
Furin inhibitor = blocks human furin protease activity; purified furin, fluorogenic substrate cleavage; AID 463115; inhibition, % at 20 µM or 30 µM; 220,000 tested, 0.061% active; P09958; in the data active = inhibition above about 25%
Target sequence (P09958 108-714 limits assumed): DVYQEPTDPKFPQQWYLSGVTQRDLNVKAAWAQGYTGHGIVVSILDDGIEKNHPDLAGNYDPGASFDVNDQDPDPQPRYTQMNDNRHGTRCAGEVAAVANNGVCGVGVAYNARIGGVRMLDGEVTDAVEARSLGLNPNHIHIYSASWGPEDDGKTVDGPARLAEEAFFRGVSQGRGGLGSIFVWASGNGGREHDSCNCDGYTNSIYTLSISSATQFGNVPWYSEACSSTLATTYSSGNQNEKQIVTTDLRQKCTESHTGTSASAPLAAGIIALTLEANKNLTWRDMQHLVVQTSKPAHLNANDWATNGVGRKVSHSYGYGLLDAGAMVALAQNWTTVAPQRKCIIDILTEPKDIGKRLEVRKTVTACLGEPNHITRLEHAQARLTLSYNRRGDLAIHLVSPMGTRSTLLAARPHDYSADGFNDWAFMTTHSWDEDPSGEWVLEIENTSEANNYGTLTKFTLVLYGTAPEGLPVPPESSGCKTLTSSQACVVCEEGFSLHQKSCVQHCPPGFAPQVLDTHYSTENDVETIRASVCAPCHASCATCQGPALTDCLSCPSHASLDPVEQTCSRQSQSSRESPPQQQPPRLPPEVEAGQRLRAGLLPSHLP
NR2E3 ag confirm = NR2E3 agonism confirmed in two-hybrid assay; shares compounds with NR2E3 ag-2; CHO-S mammalian two-hybrid NR2E3-NCOR, luciferase luminescence; inhibition, % at 3.98 µM; 2,300 tested, 51% active;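 active = average inhibition above a cutoff equal to the mean inhibition of all tested compounds plus one SD, cut at about 70% in these data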;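 also: 0% = DMSO in NR2E3 cells and 100% = DMSO in cells lacking NR2E3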
VP16 counter = reduces GAL4-VP16 reporter signal in NR2E3 counterscreen; AID 624379; shares compounds with NR2E3 ag-2; 2,300 tested, 29% active; CHO-S GAL4-VP16 luciferase reporter, luminescence; inhibition, % at 3.98 µM;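 active = mean inhibition above a cutoff equal to the average over all tested compounds plus one standard deviation, cut at about 70% in these data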;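 also: luciferase from a UAS reporter driven by GAL4-VP16 transactivation; 0% = DMSO with VP16-transfected cells and 100% = DMSO with cells lacking VP16; higher means less reporter light so more repression of VP16 activity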
Numbers without * were called inactive; x = no result shown.

SMILES	NR2E3 ag-1	GASC-1 inh	NR2E3 ag-2	EP2 antag	EP2 modulator	Furin inhibitor	NR2E3 ag confirm	VP16 counter
CC12CCC(C(=O)NNC(=O)c3ccccc3)(OC1=O)C2(C)C (stereo unspecified)	0	-7	15	x	x	x	x	x
CSc1ccc(CN(C)C(=O)c2ccc(S(=O)(=O)Nc3ccccc3)cc2)cc1	-3	3	51	x	x	x	-5	13
N#CCSc1nnc(-c2ccccc2)o1	x	x	x	8	-22	x	x	x
Cc1nc(N/N=C/c2cccc(F)c2)cc(N2CCOCC2)n1	2	-3	49	x	x	x	21	13
O=C(Nc1ccc(Cl)cc1)c1cccc(S(=O)(=O)Nc2ccccn2)c1	6	-8	-24	x	x	x	x	x
CCN1/C(=C/c2ccc3cc(C)ccc3[n+]2CC)Sc2cc(C)c(C)cc21	x	x	90*	76*	-54	-21	99*	87*
O=C(Nc1ccc(Br)cc1)c1ccc(F)c(S(=O)(=O)NCc2cccs2)c1	1	-8	83*	7	-2	-16	97*	82*
C[C@@H]1CC[C@@]2(OC1)O[C@H]1CC3C4CC[C@H]5C[C@@H](O)CC[C@]5(C)C4CC[C@]3(C)[C@H]1[C@@H]2C (stereo partly specified)	x	x	x	12	9	x	x	x
CC(=NNC(=S)N1CCN(c2ccccn2)CC1)c1nccs1	x	x	90*	x	x	x	42	46
CCCNC(=O)CCS(=O)(=O)c1nc(-c2ccc(OC)cc2)cc(C(F)(F)F)n1	x	x	x	5	19	x	x	x
COc1ccc(CCN2C(=O)CSC2=Nc2ccc(C(C)C)cc2)cc1OC	2	-5	49	2	-23	-25	83*	75*
CC(C)NC(=O)C1CC(c2ccccc2Cl)=NO1 (stereo unspecified)	x	x	x	6	-16	x	x	x
COc1ccc(-c2cc(C(F)(F)F)nc(SCC(=O)N3CCC(C)CC3)n2)cc1OC	x	x	x	21	-7	x	x	x
COCCn1c(SCC(=O)Nc2ccc(OC)cc2)nnc1C(C)C	x	x	x	12	-6	x	x	x
CCOc1ccccc1-n1c(SCC(=O)Nc2ccccc2C(=O)O)nc2ccccc2c1=O	3	-3	50	x	x	x	48	15
CC(O)(c1cccnc1)c1nc(-c2cccc(C(F)(F)F)c2)cs1 (stereo unspecified)	x	x	67	x	x	x	51	39
CCc1cc2cc(OC)ccc2nc1SCC(=O)Nc1ccccc1C(F)(F)F	x	x	x	11	18	x	x	x
CCN(CC)C(=O)C1CCN(S(=O)(=O)c2ccc3oc4ccccc4c3c2)CC1	0	-2	77*	11	-24	-20	65	58
COc1ccccc1NC(=S)NNC(=O)c1ccc(Cl)cc1Cl	3	-4	53	17	3	-20	-131	-115
CCN(CC)S(=O)(=O)c1cc(NC(=O)CNc2cccc(S(=O)(=O)N3CCCC3)c2)ccc1C	2	20	70	x	x	x	61	53
Cc1cccnc1Nc1nc(-c2ccccn2)cs1	4	-7	77*	27	-11	-7	100*	2
Cc1c(C(C)NC(=O)c2cc(COc3cccc4cnccc34)on2)cnn1C (stereo unspecified)	3	-11	72*	x	x	x	53	61
COc1ccc(NS(=O)(=O)c2cccc(C(=O)N3CCCCCC3)c2)cc1	-2	4	-1	x	x	x	x	x
Cc1nc2ccc(S(=O)(=O)Nc3cccc(-c4nc5cccnc5s4)c3)cc2s1	6	7	71*	21	-67	-7	76*	45
O=C(NCCCSc1ccccc1)c1cc(Br)ccc1O	x	12	87*	x	x	x	99*	90*
SMILES	NR2E3 ag-1	GASC-1 inh	NR2E3 ag-2	EP2 antag	EP2 modulator	Furin inhibitor	NR2E3 ag confirm	VP16 counter
O=C(NCc1ccco1)c1cccc(NC(=O)c2ccccc2)c1	-3	-3	50	2	-19	-19	23	22
Cc1ccccc1Oc1cc(NC(=O)CCCn2nc(C)c([N+](=O)[O-])c2C)cc([N+](=O)[O-])c1	-1	0	60	9	-7	-8	66	41
O=C(CCCN1C(=O)/C(=C/c2ccc3c(c2)OCO3)SC1=S)Nc1cccc(C(=O)O)c1	4	-2	66	x	x	x	43	68
Cc1ccc(S(=O)(=O)N2[C@@H](c3ccc(Br)cc3)C(C(=O)O)=CC[C@H]2c2ccc(Cl)c(Cl)c2)cc1	x	x	76*	x	x	x	74*	42
CCn1c(SCC(=O)Nc2ccc(NC(=O)c3cccc(F)c3)cc2)nnc1-c1cccnc1	x	x	x	13	-55	x	x	x
Cc1cccc(-c2noc(CCC(=O)NCc3ccco3)n2)c1	2	9	-22	11	-28	-15	x	x
CC(C)[C@H]1CN(Cc2ccccc2F)CCN1C(=O)c1n[nH]c(=O)c2ccccc12	x	x	x	x	-46	x	x	x
Cc1sc2ncn(CCn3cnc4sc(C)c(C)c4c3=O)c(=O)c2c1C	3	-13	55	9	-18	-5	68	52
COc1ccc(C(=O)C2CCCN(S(=O)(=O)c3ccc(C(C)=O)cc3)C2)c(C)c1 (stereo unspecified)	-2	4	83*	x	x	x	67	63
C/C(=N\NC(=S)NCCc1ccccc1)c1ccc(C)cc1	2	-3	70	5	55	-23	1	-5
O=[N+]([O-])c1ccc2nc(C(O)C(O)c3nc4ccc([N+](=O)[O-])cc4[nH]3)[nH]c2c1 (stereo unspecified)	4	1	-13	x	x	x	x	x
CC(=O)Oc1c(I)cc(I)cc1C(=O)Nc1ccc(Cl)cc1	2	10	106*	x	x	x	99*	87*
CCOc1cc(S(=O)(=O)NCc2cccs2)ccc1Cl	-3	-43	-5	15	10	-22	x	x
CC(=O)NC(=C(Cl)Cl)S(=O)(=O)c1ccccc1	-5	0	51	6	24	-11	6	-7
CCN(CC)CCCNC(=S)N(Cc1cc2ccc(C)cc2[nH]c1=O)CC1CCCO1 (stereo unspecified)	x	x	x	6	-27	x	x	x
CCOC(=O)c1ccc(Oc2cn[nH]c2-c2ccc(O)cc2O)cc1	-2	-51	12	14	-34	-7	x	x
CCOc1ccc(NS(=O)(=O)c2ccc(NC(=O)C3CC3)cc2)cc1	0	-6	38	x	x	x	x	x
COc1ccc(CNC(=O)C(C)N2CCN(S(=O)(=O)c3ccccc3F)CC2)cc1 (stereo unspecified)	5	9	12	x	x	x	x	x
CCC(C)NS(=O)(=O)c1ccc(S(=O)(=O)N2CCCC3(CCCCC3)C2)cc1 (stereo unspecified)	-5	-6	85*	17	-10	-13	89*	73*
Cc1nn(CC(=O)NCC2CC2)c(=O)c2cc3sccc3n12	x	x	x	x	26	x	x	x
COc1cc(C2C3=C(CCCC3=O)NC3=C2C(=O)CCC3)ccc1OCc1cccc(C)c1	x	x	x	6	-27	x	x	x
